{"source": "ChEMBL document CHEMBL5226322", "about": "“Harnessing the Role of HDAC6 in Idiopathic Pulmonary Fibrosis: Design, Synthesis, Structural Analysis, and Biological Evaluation of Potent Inhibitors” (J Med Chem, 2021)", "key": {"[1]": {"assay": "Solubility of the compound at pH 7.4 PBS buffer incubated for 24 hrs by HPLC-UV analysis", "type": "physicochemical", "conditions": "pH 7.4, 24 h", "procedure,_shortened": "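Compound from 10 mM DMSO stock diluted to 250 μM (2.5% DMSO), either in 50 mM acetic acid (pH 3.0) or in 50 mM aqueous PBS (pH 7.4). Shaken 24 h at 25 °C, PTFE-filtered and diluted 1:2. Quantified by RP-18 HPLC-UV at 254 nm against a 250 μM standard in MeCN/water. Run in triplicate and averaged.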"}, "[2]": {"assay": "Metabolic stability in human liver microsome assessed as half life at 5 uM in presence of NADPH incubated up to 60 mins by HPLC analysis", "type": "ADME", "conditions": "microsomes, 1 h"}, "[3]": {"tested_on": "NIH3T3", "assay": "Cytotoxicity in mouse NIH3T3 cells assessed as reduction in cell viability at 5 uM incubated for 24 hrs by neutral red uptake method based UV/visible spectrophotometer analysis", "type": "toxicity", "conditions": "nih3t3, 24 h", "procedure,_shortened": "(§1)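 NIH3T3 fibroblasts grown in DMEM with 10% FCS, L-glutamine/pen-strep and non-essential amino acids at 37 °C, 5% CO2. Monolayers exposed 24 h to compound diluted from a DMSO stock into medium. Neutral Red medium then added for 3 h at 37 °C. Dye extracted with acetic acid/ethanol desorb solution and absorbance read at 540 nm. Student's t-test, p<0.05.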"}, "[4]": {"tested_on": "NIH3T3", "assay": "Cytotoxicity in mouse NIH3T3 cells assessed as reduction in cell viability at 50 uM incubated for 24 hrs by neutral red uptake method based UV/visible spectrophotometer analysis", "type": "toxicity", "conditions": "nih3t3, 24 h", "procedure,_shortened": "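NIH3T3 mouse fibroblasts grown in DMEM with 10% FCS, L-glutamine/pen-strep and non-essential amino acids (37 °C, 5% CO2). Exposed 24 h to compound diluted from a DMSO stock into medium. Viability measured by Neutral Red uptake: 3 h in NR medium, then acetic acid/ethanol desorb, absorbance at 540 nm. Student's t-test, p<0.05.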"}, "[5]": {"tested_on": "NIH3T3", "assay": "Cytotoxicity in mouse NIH3T3 cells assessed as reduction in cell viability at 75 uM incubated for 24 hrs by neutral red uptake method based UV/visible spectrophotometer analysis", "type": "toxicity", "conditions": "nih3t3, 24 h", "procedure,_shortened": "as §1"}, "[6]": {"tested_on": "Heart", "assay": "Cardiotoxicity in Langendorff-perfused Sprague-Dawley rat heart assessed as effect on HR at 0.01 uM by ECG analysis (reference value: 235.7 +/-8.3 bpm)", "type": "toxicity, tissue-based"}, "[7]": {"tested_on": "Heart", "assay": "Cardiotoxicity in Langendorff-perfused Sprague-Dawley rat heart assessed as effect on HR at 0.1 uM by ECG analysis (reference value: 235.7 +/-8.3 bpm)", "type": "toxicity, tissue-based"}, "[8]": {"tested_on": "Heart", "assay": "Cardiotoxicity in Langendorff-perfused Sprague-Dawley rat heart assessed as effect on HR at 1 uM by ECG analysis (reference value: 235.7 +/-8.3 bpm)", "type": "toxicity, tissue-based"}, "[9]": {"tested_on": "Heart", "assay": "Cardiotoxicity in Langendorff-perfused Sprague-Dawley rat heart assessed as effect on RR time at 0.01 uM by ECG analysis (reference value: 257.2 +/-8.1 milliseconds)", "type": "toxicity, tissue-based"}, "[10]": {"tested_on": "Heart", "assay": "Cardiotoxicity in Langendorff-perfused Sprague-Dawley rat heart assessed as effect on RR time at 0.1 uM by ECG analysis (reference value: 257.2 +/-8.1 milliseconds)", "type": "toxicity, tissue-based"}, "[11]": {"tested_on": "Heart", "assay": "Cardiotoxicity in Langendorff-perfused Sprague-Dawley rat heart assessed as effect on RR time at 1 uM by ECG analysis (reference value: 257.2 +/-8.1 milliseconds)", "type": "toxicity, tissue-based"}, "[12]": {"tested_on": "Heart", "assay": "Cardiotoxicity in Langendorff-perfused Sprague-Dawley rat heart assessed as effect on PQ interval time at 0.01 uM by ECG analysis (reference value: 43.6 +/-2.5 milliseconds)", "type": "toxicity, tissue-based"}, "[13]": {"tested_on": "Heart", "assay": "Cardiotoxicity in Langendorff-perfused Sprague-Dawley rat heart assessed as effect on PQ interval time at 10 uM by ECG analysis (reference value: 43.6 +/-2.5 milliseconds)", "type": "toxicity, tissue-based"}, "[14]": {"tested_on": "Heart", "assay": "Cardiotoxicity in Langendorff-perfused Sprague-Dawley rat heart assessed as effect on QRS interval time at 1 uM by ECG analysis (reference value: 15.2 +/-0.2 milliseconds)", "type": "toxicity, tissue-based"}, "[15]": {"tested_on": "Heart", "assay": "Cardiotoxicity in Langendorff-perfused Sprague-Dawley rat heart assessed as effect on QT interval time at 0.01 uM by ECG analysis (reference value: 76.2 +/-2.9 milliseconds)", "type": "toxicity, tissue-based"}, "[16]": {"tested_on": "Heart", "assay": "Cardiotoxicity in Langendorff-perfused Sprague-Dawley rat heart assessed as effect on QT interval time at 0.1 uM by ECG analysis (reference value: 76.2 +/-2.9 milliseconds)", "type": "toxicity, tissue-based"}, "[17]": {"tested_on": "Heart", "assay": "Cardiotoxicity in Langendorff-perfused Sprague-Dawley rat heart assessed as effect on QT interval time at 1 uM by ECG analysis (reference value: 76.2 +/-2.9 milliseconds)", "type": "toxicity, tissue-based"}, "[18]": {"tested_on": "Heart", "assay": "Cardiotoxicity in Langendorff-perfused Sprague-Dawley rat heart assessed as effect on QTc interval time at 0.1 uM by ECG analysis (reference value: 150.5 +/-5.5 milliseconds)", "type": "toxicity, tissue-based"}, "[19]": {"species_on_record": "Homo sapiens", "assay": "Antifibrotic activity in TGF-beta1-induced human Lung parenchyma assessed as inhibition of collagen 1 mRNA expression at 4.1 uM incubated upto 7 days by qRT-PCR analysis", "type": "functional", "conditions": "time <= 7.0 day", "procedure,_shortened": "(§2)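 Human lung parenchyma pieces (2 mm³) cultured in DMEM with TGF-β1 (10 ng/mL) plus compound at 0.41 or 4.1 μM or vehicle (0.1% DMSO). Tissue collected on day 7, homogenized, total RNA purified, then qRT-PCR for HDAC6, collagen I, collagen III, αSMA and fibronectin. Relative expression by the 2^-Ct method; n=3, paired t test.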"}, "[20]": {"species_on_record": "Homo sapiens", "assay": "Antifibrotic activity in TGF-beta1-induced human Lung parenchyma assessed as inhibition of collagen 3 mRNA expression at 4.1 uM incubated upto 7 days by qRT-PCR analysis", "type": "functional", "conditions": "time <= 7.0 day", "procedure,_shortened": "as §2"}, "[21]": {"species_on_record": "Homo sapiens", "assay": "Antifibrotic activity in TGF-beta1-induced human Lung parenchyma assessed as inhibition of HDAC6 mRNA expression at 4.1 uM incubated upto 7 days by qRT-PCR analysis", "type": "functional", "conditions": "time <= 7.0 day", "procedure,_shortened": "as §2"}, "[22]": {"assay": "Mutagenecity in Salmonella typhimurium TA98 in presence of S9 fraction at 1 to 75 uM incubated for 90 mins by Ames test", "type": "toxicity, subcellular", "conditions": "salmonella enterica subsp. enterica serovar typhimurium, s9, 1.5 h, dose 1-75 µM"}, "[23]": {"assay": "Mutagenecity in Salmonella typhimurium TA100 in presence of S9 fraction at 1 to 75 uM incubated for 90 mins by Ames test", "type": "toxicity, subcellular", "conditions": "salmonella enterica subsp. enterica serovar typhimurium, s9, 1.5 h, dose 1-75 µM"}, "[24]": {"assay": "Toxicity in zebra fish embryo at 50 uM […]", "set-up": "species or system Danio rerio", "conditions": "zebrafish", "procedure,_shortened": "(§3)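 Wildtype Tübingen zebrafish larvae reared at 28.5 °C (14 h light/10 h dark) in embryo medium with methylene blue. From 3 days old, exposed for 2 days to 1, 10, 25, 50 or 100 µM in embryo medium, or 0.1% DMSO vehicle. 4 larvae per well in 400 µL, 8 larvae per group. Larvae scored for swim bladder inflation and cardiac edema.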"}, "[25]": {"assay": "Toxicity in zebra fish embryo assessed as mild cardiac edema at 100 uM […]", "set-up": "species or system Danio rerio", "conditions": "zebrafish", "procedure,_shortened": "as §3"}, "[26]": {"assay": "Toxicity in zebra fish embryo assessed as visual capacity changes at 1 to 100 uM […] by optokinetic reflex assay", "set-up": "species or system Danio rerio", "conditions": "zebrafish, dose 1-100 µM", "procedure,_shortened": "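Wildtype Tübingen larvae at 28.5 °C were exposed from 3 days old for 2 days to 1–100 µM (1, 10, 25, 50, 100) in embryo medium, against 0.1% DMSO vehicle. 8 larvae per group. Visual function was then tested by optokinetic reflex at 2 days post-treatment, on 5-day-old larvae.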"}}, "note": "Active and inactive are the calls of the source. The calls are words filed in the database; no cut-off is given here.", "data": [{"smiles": "CN1CCC2(CC1)c1ccccc1N(Cc1ccc(C(=O)NO)cc1)C2c1ccccc1F", "note": "(racemic)", "values": [{"measurement": "solubility", "setting": "[1]", "result": 285, "unit": "µM"}, {"measurement": "t1/2", "setting": "[2]", "result": 51.68, "unit": "min"}]}, {"smiles": "CC1(C)c2ccccc2N(Cc2ccc(C(=O)NO)cc2)C1c1cccnc1", "note": "(racemic)", "values": [{"measurement": "Activity", "setting": "[3]", "result": 98, "unit": "%"}, {"measurement": "Activity", "setting": "[4]", "result": 71, "unit": "%"}, {"measurement": "Activity", "setting": "[5]", "result": 53, "unit": "%"}, {"measurement": "Activity", "setting": "[6]", "result": 235.4, "unit": "bpm"}, {"measurement": "Activity", "setting": "[7]", "result": 238.1, "unit": "bpm"}, {"measurement": "Activity", "setting": "[8]", "result": 235.4, "unit": "bpm"}, {"measurement": "Time", "setting": "[9]", "result": 255.9, "unit": "ms"}, {"measurement": "Time", "setting": "[10]", "result": 253.7, "unit": "ms"}, {"measurement": "Time", "setting": "[11]", "result": 257.7, "unit": "ms"}, {"measurement": "Time", "setting": "[12]", "result": 44.1, "unit": "ms"}, {"measurement": "Time", "setting": "[13]", "result": 50.4, "unit": "ms"}, {"measurement": "Time", "setting": "[14]", "result": 15.8, "unit": "ms"}, {"measurement": "Time", "setting": "[15]", "result": 78.1, "unit": "ms"}, {"measurement": "Time", "setting": "[16]", "result": 78, "unit": "ms"}, {"measurement": "Time", "setting": "[17]", "result": 76.4, "unit": "ms"}, {"measurement": "Time", "setting": "[18]", "result": 155.1, "unit": "ms"}, {"measurement": "Activity", "setting": "[19]", "result": "Active"}, {"measurement": "Activity", "setting": "[20]", "result": "Active"}, {"measurement": "Activity", "setting": "[21]", "result": "Active"}, {"measurement": "Activity", "setting": "[22]", "result": "Non-Toxic"}, {"measurement": "Activity", "setting": "[23]", "result": "Non-Toxic"}, {"measurement": "Activity", "setting": "[24]", "result": "Non-Toxic"}, {"measurement": "Activity", "setting": "[25]", "result": "Toxic"}, {"measurement": "Activity", "setting": "[26]", "result": "Non-Toxic"}]}]}
